The target of one assay is T1, Cholecystokinin receptor type A (Rattus norvegicus, UniProt P30551).
T1 sequence (P30551 whole entry): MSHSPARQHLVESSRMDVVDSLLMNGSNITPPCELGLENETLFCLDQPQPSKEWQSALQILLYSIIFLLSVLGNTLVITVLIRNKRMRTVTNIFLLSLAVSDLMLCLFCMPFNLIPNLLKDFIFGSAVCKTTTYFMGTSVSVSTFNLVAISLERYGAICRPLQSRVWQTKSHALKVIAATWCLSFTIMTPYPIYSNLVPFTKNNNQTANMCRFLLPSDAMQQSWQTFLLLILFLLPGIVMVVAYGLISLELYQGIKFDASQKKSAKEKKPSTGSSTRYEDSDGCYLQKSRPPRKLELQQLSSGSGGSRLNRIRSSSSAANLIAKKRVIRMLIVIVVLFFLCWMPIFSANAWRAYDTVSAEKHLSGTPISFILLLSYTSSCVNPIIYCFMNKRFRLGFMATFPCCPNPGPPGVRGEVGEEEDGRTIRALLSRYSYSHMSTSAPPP
The experiment in a line: Compound was evaluated for its ability to inhibit [3H]L-364718 binding Cholecystokinin type A receptor in rat pancreas membranes. In kind it is cell membranes, Membrane. A digest of the protocol: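 Male Wistar rat pancreas membranes, homogenized in 10 mM Hepes pH 7.4/5 mM MgCl2/130 mM NaCl, stored at -80 °C. […] GF/B filtration, scintillation counting. Nonspecific binding with 10 μM lorglumide. IC50 from pseudo-Hill plots, Ki by Cheng-Prusoff. Mean ± SEM of three experiments.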
In turn, `O=C(NCCC=C(c1ccccc1)c1ccccc1)c1cc2ccccc2[nH]1` yielded an inhibition constant (Ki) of more than 2000 nM.

A further assay has as its target T1, Cholecystokinin receptor type A. The experiment in a line: Displacement of [3H]L-364718 from Cholecystokinin type A receptor of rat pancreatic membranes. Type of assay: cell membranes, Membrane. The procedure, abridged: (§1)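 Male Wistar rat pancreas membranes, homogenized in 10 mM Hepes pH 7.4/5 mM MgCl2/130 mM NaCl, stored at -80 °C. GF/B filtration, scintillation counting. Nonspecific binding with 10 μM lorglumide. IC50 from pseudo-Hill plots, Ki by Cheng-Prusoff. Mean ± SEM of three experiments.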
As to `COc1ccc(C(=CCNC(=O)c2cc3ccccc3[nH]2)c2ccc(OC)cc2)cc1`, the Ki is more than 4000 nM.

`O=C(NC/C=C/c1ccccc1)Nc1ccc(Cl)cc1` gave an inhibitory constant (Ki) of more than 4000 nM.

In the case of `O=C(NCC=C(c1ccccc1)c1ccccc1)c1cc2cccc3c2n1CCC3`, the inhibition constant (Ki) is more than 2000 nM.

As for `CCCCCC(=CCNC(=O)Nc1ccc(Cl)cc1)CCCCC`, the Ki is 200 nM. This lies in the sub-micromolar range.

Turning to `O=C(NCC=C(c1ccccc1)c1ccccc1)c1cnc2ccccc2c1`, the Ki was more than 2000 nM.

Consider `O=C(NCC=C(c1ccccc1)c1ccccc1)c1ccnc2ccccc12`, for which the Ki is more than 2000 nM.

Turning to `O=C(NCC=C(c1ccccc1)c1ccccc1)c1cc2ccccc2[nH]1`, affinity was put at a Ki of 340 nM. That is a sub-micromolar value.

In the case of `O=C(NCC=C(c1ccccc1)c1ccccc1)c1ccc2ccccc2n1`, the Ki was 470 nM.

`O=C(NCCC=C(c1ccccc1)c1ccccc1)Nc1ccc(Cl)cc1` displayed an inhibition constant Ki of 400 nM.

The next assay shares this target. The experiment in a line: Inhibition of [3H]L-364718 binding to cholecystokinin type A receptor in rat pancreas membranes. In kind it is cell membranes, Membrane. A digest of the protocol: as §1
For `O=C(NCC=C(c1ccccc1)c1ccccc1)c1ccc(Cl)cc1`, the inhibition constant (Ki) was more than 2000 nM.

`O=C(NCC=C1c2ccccc2CCc2ccccc21)Nc1ccc(Cl)cc1` came in with an inhibitory constant (Ki) of more than 4000 nM.

In turn, `O=C(NCC=C(c1ccccc1)c1ccccc1)c1ccc(Cl)c(Cl)c1` showed a Ki of 400 nM. This counts as sub-micromolar.

On to `O=C(NCC=C(c1ccccc1)c1ccccc1)c1ccc2ccccc2c1`, for which the affinity, expressed as Ki, was 450 nM.

The compound `O=C(NCC=C(c1ccccc1)c1ccccc1)Nc1ccc(Cl)cc1` had a Ki of 90 nM.

In the case of `Cc1cccc(NC(=O)NCC=C(c2ccccc2)c2ccccc2)c1`, the Ki is 800 nM.

In turn, `O=C(NCC=C(c1ccccc1)c1ccccc1)c1cccc2ccccc12` had a Ki of 1000 nM.

In turn, `CCCCCN(CCCCC)C(=O)[C@@H](CCC(=O)O)NC(=O)c1ccc(Cl)c(Cl)c1` had a Ki of 49 nM.

Values taken from ChEMBL document CHEMBL1125403, “Hybrid cholecystokinin-A antagonists based on molecular modeling of lorglumide and L-364,718” (J Med Chem, 1992).
